Measurements as given in ChEMBL document CHEMBL4825685, “Structure activity relationship (SAR) study identifies a quinoxaline urea analog that modulates IKKβ phosphorylation for pancreatic cancer therapy” (Eur J Med Chem, 2021).
The source made the active and inactive calls. The calls are words filed in the database; no cut-off is given here.

How the values were obtained:
MIA PaCa-2 [1] = experiment: Induction of apoptosis in human MIA PaCa-2 cells assessed as increase in caspase 3/7 activation at 10 uM incubated for 24 hrs by Caspase-Glo assay; format: functional, cell-based
In short: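 MiaPaCa2 cells (2.5 × 10⁴/well) attached overnight, then treated 24 h at 0.1% final DMSO. alamarBlue added at 21 h for 3 h and fluorescence read at 560/590. Caspase-Glo luminescence read 2 h later. Luminescence ×100/fluorescence normalized to DMSO average, n = 3.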

MIA PaCa-2 [2] = experiment: Antitumor activity against human MIA PaCa-2 cells xenografted in Foxn1nu athymic nude mouse assessed as reduction in tumor volume at 15 mg/kg, ip administered every 3 days for 4 weeks by digital caliper method relative to control; format: functional; design: scale not given: the % may be the effect or the level left
In short: (§1)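 MiaPaCa2 cells (2.5 × 10⁶, mixed 2:1 with Matrigel) implanted subcutaneously in left flank; randomised 20 days later (n = 6/group). Gemcitabine 15 mg/kg i.p. every 72 h against vehicle (100 µl daily orally). Tumour volume measured every 3 days by caliper as 1/2 × length × width² (mm³); mice sacrificed after 27th treatment day and tumours weighed; unpaired Student's t-test.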

MIA PaCa-2 [3] = experiment: Antitumor activity against human MIA PaCa-2 cells xenografted in Foxn1nu athymic nude mouse assessed as reduction in tumor weight at 15 mg/kg, ip administered every 3 days for 4 weeks […]; format: functional; design: scale not given: the % may be the effect or the level left; in short: as §1
[4] = molecular target: T1, Inhibitor of nuclear factor kappa-B kinase subunit beta (Homo sapiens, UniProt O14920); experiment: Inhibition of TNFalpha-induced IKKbeta mediated NF-kappaB activation in human Pancreatic cancer cells by luciferase reporter gene assay; design: species or system Pancreatic cancer cell
T1 sequence (O14920 whole entry): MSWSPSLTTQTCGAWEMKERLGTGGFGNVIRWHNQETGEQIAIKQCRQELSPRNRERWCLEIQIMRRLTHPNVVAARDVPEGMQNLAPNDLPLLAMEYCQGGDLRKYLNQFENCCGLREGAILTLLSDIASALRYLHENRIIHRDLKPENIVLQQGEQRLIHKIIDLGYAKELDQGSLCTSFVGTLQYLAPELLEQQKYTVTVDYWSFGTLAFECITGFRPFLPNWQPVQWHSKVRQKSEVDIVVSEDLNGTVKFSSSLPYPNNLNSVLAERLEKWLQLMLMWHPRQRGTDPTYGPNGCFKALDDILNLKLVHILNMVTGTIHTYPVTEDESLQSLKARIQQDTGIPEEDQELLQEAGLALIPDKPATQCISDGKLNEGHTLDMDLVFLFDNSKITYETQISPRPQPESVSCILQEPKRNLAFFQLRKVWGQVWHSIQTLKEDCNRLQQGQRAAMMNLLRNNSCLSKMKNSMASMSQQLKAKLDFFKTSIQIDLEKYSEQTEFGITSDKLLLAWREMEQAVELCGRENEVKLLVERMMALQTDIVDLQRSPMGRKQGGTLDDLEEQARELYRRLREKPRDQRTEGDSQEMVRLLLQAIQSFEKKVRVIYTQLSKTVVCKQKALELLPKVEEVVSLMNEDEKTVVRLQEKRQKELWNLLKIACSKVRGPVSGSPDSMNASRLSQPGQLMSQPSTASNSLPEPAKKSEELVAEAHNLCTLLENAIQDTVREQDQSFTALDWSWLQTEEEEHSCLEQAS

MIA PaCa-2 [5] = experiment: Antitumor activity against human MIA PaCa-2 cells xenografted in Foxn1nu athymic nude mouse assessed as reduction in proliferation index at 40 mg/kg, po administered for 4 weeks by Ki67 staining based assay; format: functional, organism-based
In short: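 Same xenograft and dosing design. Formalin-fixed paraffin sections (5 µm) stained with anti-Ki-67. Percentage of Ki-67-positive cells counted in 4 fields per tumor, n = 5. Unpaired t-test.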

MIA PaCa-2 [6] = experiment: Induction of cell death in human MIA PaCa-2 cells measured after 24 hrs by fluorescent microscopy; format: functional, cell-based
In short: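 MiaPaCa2 cells treated with 5 and 10 µM for 24 h, then stained with calcein-AM plus ethidium homodimer-1 for 30 min. Live and dead cells imaged by fluorescence microscopy. Dead/total cell ratio computed, n = 3. Two-way ANOVA with Bonferroni test.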

[7] = Cmax in CD1 mouse at 10 mg/kg, iv measured up to 24 hrs measured by LC/MS-MS analysis; format: ADME, organism-based; design: route intravenous, dose 10 mg/kg, time <=24; conditions: in vivo
In short: (§2)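 Single intravenous 10 mg/kg dose in DMSO:PEG400:H2O 1:5:4. Mice killed at 0.083, 0.25, 0.5, 1, 2, 4, 8 and 24 h. Plasma levels measured by LC/MS/MS against a carbamazepine internal standard. Parameters derived by non-compartmental analysis.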

[8] = Volume of distribution at steady state in CD1 mouse at 10 mg/kg, iv measured up to 24 hrs measured by LC/MS-MS analysis; format: ADME, organism-based; conditions: in vivo, read-out: Vdss; in short: as §2
[9] = Antiproliferative activity against human T3M4 cells assessed as growth inhibition after 72 hrs by PrestoBlue dye based fluorescence assay; format: functional
[10] = Cmax in CD1 mouse at 20 mg/kg, po measured up to 24 hrs measured by LC/MS-MS analysis; format: ADME, organism-based; design: route oral, dose 20 mg/kg, time <=24; conditions: in vivo
In short: (§3)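 Oral 20 mg/kg given in DMSO:PEG400:H2O 1:4:5. Mice killed at 0.083, 0.25, 0.5, 1, 2, 4, 8 and 24 h and plasma analysed by LC/MS/MS with a carbamazepine internal standard. Parameters derived by non-compartmental analysis.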

MIA PaCa-2 [11] = experiment: Antiproliferative activity against human MIA PaCa-2 cells assessed as growth inhibition after 72 hrs by PrestoBlue dye based fluorescence assay; format: functional
[12] = AUC (0 to infinity) in CD1 mouse at 10 mg/kg, iv measured up to 24 hrs measured by LC/MS-MS analysis; format: ADME, organism-based; design: route intravenous, dose 10 mg/kg, time <=24; conditions: in vivo; in short: as §2
MIA PaCa-2 [13] = experiment: Antitumor activity against human MIA PaCa-2 cells xenografted in Foxn1nu athymic nude mouse assessed as reduction in tumor volume at 40 mg/kg, po administered for 4 weeks in combination gemcitabine by digital caliper method relative to control; format: functional; conditions: MIA PaCa-2, po, 672 h
In short: (§4)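 MiaPaCa2 cells (2.5 × 10⁶, with Matrigel 2:1) implanted s.c. in the left flank. Mice randomized at day 20, n = 6 per group. Compound given orally once daily; gemcitabine 15 mg/kg i.p. every 72 h where combined; vehicle 100 µl orally. Tumors measured by caliper every 3 days (1/2 × L × W²). Tumors weighed after sacrifice after day 27. Unpaired t-test.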

MIA PaCa-2 [14] = experiment: Antitumor activity against human MIA PaCa-2 cells xenografted in Foxn1nu athymic nude mouse assessed as reduction in tumor weight at 40 mg/kg, po administered for 4 weeks […] relative to control; format: functional; design: scale not given: the % may be the effect or the level left; in short: as §4
[15] = MRT (0 to infinity) in CD1 mouse at 20 mg/kg, po measured up to 24 hrs measured by LC/MS-MS analysis; format: ADME, organism-based; conditions: in vivo; in short: as §3
[16] = molecular target: T2, Inhibitor of nuclear factor kappa-B kinase subunit beta (Homo sapiens) (UniProt O14920); experiment: Inhibition of IKKbeta phosphorylation in human Pancreatic cancer cells measured after 6 hr by Western blot analysis; conditions: Pancreatic cancer cell, dose 0.5-5 µM
T2 sequence (whole entry): T1 sequence (O14920 whole entry)
In short: (§5)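 T3M4 cells treated at 0.5–5.0 µM for 6 h, or at 5 µM for 0.5–24 h. Lysates (40 µg protein) run on 4–20% SDS-PAGE and transferred to PVDF. Blots probed for p-IKKβ and IKKβ with β-actin loading control, chemiluminescent detection.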

[17] = Tmax in CD1 mouse at 20 mg/kg, po measured up to 24 hrs measured by LC/MS-MS analysis; format: ADME, organism-based; conditions: in vivo; in short: as §3
[18] = MRT (0 to infinity) in CD1 mouse at 10 mg/kg, iv measured up to 24 hrs measured by LC/MS-MS analysis; format: ADME, organism-based; conditions: in vivo; in short: as §2
Mus musculus = experiment: In vivo inhibition of IKKbeta in Foxn1nu athymic nude mouse xenografted with human MIA PaCa-2 cells assessed as reduction in p-IKKbeta level at 40 mg/kg, po administered for 4 weeks by immunohistochemistry analysis; format: functional, organism-based
In short: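 Same xenograft tissue. Paraffin sections antigen-retrieved in citrate pH 6.0 and stained with p-IKKβ antibody overnight at 4 °C, then HRP secondary. Histoscore (0–15) = proportion score × intensity score (0–3), n = 5. Unpaired t-test.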

[19] = AUClast in CD1 mouse at 20 mg/kg, po measured up to 24 hrs measured by LC/MS-MS analysis; format: ADME, organism-based; design: route oral, dose 20 mg/kg, time <=24; conditions: in vivo; in short: as §3
[20] = AUC (0 to infinity) in CD1 mouse at 20 mg/kg, po measured up to 24 hrs measured by LC/MS-MS analysis; format: ADME, organism-based; design: route oral, dose 20 mg/kg, time <=24; conditions: in vivo; in short: as §3
[21] = Half life in CD1 mouse at 20 mg/kg, po measured up to 24 hrs measured by LC/MS-MS analysis; format: ADME, organism-based; conditions: in vivo; in short: as §3
MIA PaCa-2 [22] = experiment: Antitumor activity against human MIA PaCa-2 cells xenografted in Foxn1nu athymic nude mouse assessed as reduction in tumor volume at 40 mg/kg, po administered for 4 weeks by digital caliper method relative to control; format: functional; design: scale not given: the % may be the effect or the level left; in short: as §4
[23] = Half life in CD1 mouse at 10 mg/kg, iv measured up to 24 hrs measured by LC/MS-MS analysis; format: ADME, organism-based; conditions: in vivo; in short: as §2
MIA PaCa-2 [24] = experiment: Antitumor activity against human MIA PaCa-2 cells xenografted in Foxn1nu athymic nude mouse assessed as reduction in tumor weight at 40 mg/kg, po administered for 4 weeks in combination gemcitabine […]; format: functional; conditions: MIA PaCa-2, po, 672 h; in short: as §4
[25] = AUClast in CD1 mouse at 10 mg/kg, iv measured up to 24 hrs measured by LC/MS-MS analysis; format: ADME, organism-based; design: route intravenous, dose 10 mg/kg, time <=24; conditions: in vivo; in short: as §2
MIA PaCa-2 [26] = experiment: Anti-migration activity in human MIA PaCa-2 cells at 5 uM measured upto 48 hrs by microscopy based wound scratch method; format: functional, cell-based; conditions: time hrs <=48
[27] = Oral bioavailability in CD1 mouse at 20 mg/kg measured up to 24 hrs measured by LC/MS-MS analysis; format: ADME, organism-based; conditions: in vivo
In short: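 %F taken from oral (20 mg/kg, DMSO:PEG400:H2O 1:4:5) and intravenous (10 mg/kg, DMSO:PEG400:H2O 1:5:4) AUC0-∞. Plasma sampled from 0.083 to 24 h and quantified by LC/MS/MS with a carbamazepine internal standard. Non-compartmental analysis.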

[28] = molecular target: T2, Inhibitor of nuclear factor kappa-B kinase subunit beta (Homo sapiens); experiment: Inhibition of IKKbeta phosphorylation in human Pancreatic cancer cells at 5 uM by Western blot analysis; conditions: Pancreatic cancer cell, time hrs <=24, TDE = time-dependent effect; in short: as §5

SMILES: Cc1cc(NC(=O)Nc2ccc3ncc(-c4cnn(C)c4)nc3c2)ccc1F
- Activity (MIA PaCa-2 [1]): inactive

SMILES: Cn1cc(-c2cnc3ccc(NC(=O)Nc4cccc(OC(F)(F)F)c4)cc3n2)cn1
- Activity (MIA PaCa-2 [1]): inactive

SMILES: Nc1ccn([C@@H]2O[C@H](CO)[C@@H](O)C2(F)F)c(=O)n1 [GEMCITABINE]
- Activity (MIA PaCa-2 [2]): 45%
- Activity (MIA PaCa-2 [3]): 45%

SMILES: Cn1cc(-c2cnc3ccc(NC(=O)Nc4cccc(C(F)(F)F)c4F)cc3n2)cn1
- IC50 [4]: 3300 nM
- Activity (MIA PaCa-2 [5]): Active
- Activity (MIA PaCa-2 [6]): Dose-Dependent Effect
- Cmax [7]: 5980 ng/mL
- Vd [8]: 2 L/kg
- GI50 [9]: 1700 nM
- Cmax [10]: 700 ng/mL
- GI50 (MIA PaCa-2 [11]): 2800 nM
- AUC(0-inf) [12]: 22800 ng·h/mL
- inhibition in vivo at 40 mg/kg (MIA PaCa-2 [13]): > 90%
- Activity (MIA PaCa-2 [14]): 75%
- MRT inf [15]: 6.3 h
- inhibition [16]: Dose-Dependent Effect
- Tmax [17]: 6 h
- MRT inf [18]: 4.5 h
- Activity (Mus musculus): Active
- AUC(0-t) at 24 h [19]: 7990 ng·h/mL
- Activity (MIA PaCa-2 [1]): Active
- AUC(0-inf) [20]: 8010 ng·h/mL
- half-life [21]: 2.5 h
- Activity (MIA PaCa-2 [22]): 75%
- half-life [23]: 2.7 h
- inhibition in vivo at 40 mg/kg (MIA PaCa-2 [24]): > 90%
- AUC(0-t) at 24 h [25]: 20300 ng·h/mL
- Activity (MIA PaCa-2 [26]): Active
- bioavailability [27]: 17.6%
- inhibition [28]: Tde

SMILES: Cc1ccc2nc(NCCN)c3ncc(C)n3c2c1
- Activity (MIA PaCa-2 [1]): inactive
